In ChEMBL document CHEMBL1141798, “Antitubercular constituents from the stem wood of Cinnamomum kotoense” (2005):
In brackets after ≈: the same amount, converted by molar mass.

What follows are molecules tested on Mycobacterium tuberculosis (assay: Antitubercular activity against Mycobacterium tuberculosis 90-221387).
Type: functional
Summary of the method: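 Agar proportion method on Middlebrook 7H10 with OADC; compounds serially diluted into molten agar (50-56 °C) to final 100 to 0.8 µg/mL. Inoculum from colonies in 7H9 broth, adjusted to McFarland no. 1, diluted 10-2; 33 µL spotted per quadrant. Incubated 35 °C, 10% CO2, 2 weeks; MIC = lowest concentration completely inhibiting growth.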

Row | SMILES | MIC
1 | CC(=O)c1ccc(C)o1 | 323 µM (≈ 40 µg/mL)
2 | COc1cc(OC)c2c(c1)O[C@H](c1ccc(O)c(OC)c1)[C@H](O)C2 | 151 µM (≈ 50.1 µg/mL)
3 | COc1cc([C@H]2OC[C@H]3[C@@H]2CO[C@@H]3c2cc(OC)c(O)c(OC)c2)cc(OC)c1O (racemic) [SYRINGARESINOL] | 239 µM (≈ 100 µg/mL)
4 | O=Cc1ccc(O)cc1 [4-HYDROXYBENZALDEHYDE] | 369 µM (≈ 45 µg/mL)
5 | O=C(O)c1ccccc1 [BENZOIC ACID] | 328 µM (≈ 40 µg/mL)
6 | CCCCCCCCCCCC(=O)O [DODECANOATE] | 62.5 µM (≈ 12.5 µg/mL)
7 | C=C1OC(=O)/C(=C/CCCCCCCCCCCCC)[C@@H]1O [ISOOBTUSILACTONE A] | 22.5 µM (≈ 6.93 µg/mL)
8 | CCCCCCCCCCCCCCCCCCCCCCCCCCCC(O)O [KOTODIOL] | 117 µM (≈ 50.1 µg/mL)
9 | CCCCCCCCCCCCC/C=C1/C(=O)O[C@@]2(C)O[C@H](CCCCCCCCCCCCC)O[C@@H]12 [KOTOLACTONE A] | 40.1 µM (≈ 20.9 µg/mL)
10 | C#CCCCCCCCCC/C=C1/C(=O)O[C@@H](C)[C@H]1O [LINCOMOLIDE B] | 10.2 µM (≈ 2.83 µg/mL)
11 | O=C(O)c1ccc(O)c(O)c1 [PROTOCATECHUIC ACID] | 649 µM (≈ 100 µg/mL)
12 | CO[C@H]1/C=C/O[C@@]2(C)Oc3c(C)c(O)c4c(O)c(c(/C=N/N5CCN(C)CC5)c(O)c4c3C2=O)NC(=O)/C(C)=C\C=C\[C@H](C)[C@H](O)[C@@H](C)[C@@H](O)[C@@H](C)[C@H](OC(C)=O)[C@@H]1C [RIFAMPIN] | 0.24 µM (≈ 0.198 µg/mL)
13 | COc1cc(C=O)cc(OC)c1O [SYRINGALDEHYDE] | 137 µM (≈ 25 µg/mL)
14 | COc1cc(C=O)ccc1O [VANILLIN] | 82.2 µM (≈ 12.5 µg/mL)
